The EternaBench riboswitch data

System: MS2 coat protein
Test: apparent Kd, MS2 coat protein; higher = weaker binding; RNA-MaP array
Outline: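 With or without input ligand, designed RNAs transcribed on an Illumina sequencing chip from sequenced DNA templates were incubated at room temperature with fluorescently labeled MS2 coat protein at 1.5 nM to 3 μM. The buffer was Tris-HCl pH 7.5 with KCl, MgCl2, BSA, DTT, tRNA and Tween20, and incubation ran 0.8–1.5 h at the lowest and 10–20 min at the highest concentrations. Apparent Kd is reported as the median of fits to binding curves from individual clusters. Designs measured on fewer than 10 clusters are not included.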

[1] = designed as: ON switch for flavin mononucleotide, no ligand
[2] = ligand present: flavin mononucleotide, designed as: ON switch for flavin mononucleotide
[3] = designed as: OFF switch for flavin mononucleotide, no ligand
[4] = ligand present: flavin mononucleotide, designed as: OFF switch for flavin mononucleotide
[5] = designed as: OFF switch for tryptophan, no ligand
[6] = ligand present: tryptophan, designed as: OFF switch for tryptophan

| Sequence | apparent Kd [1] [nM] | apparent Kd [2] [nM] | apparent Kd [3] [nM] | apparent Kd [4] [nM] | further results |
| --- | --- | --- | --- | --- | --- |
| AAUUUUUACUCAGGAUAUUGGGAGAGCACGGGUUGUUCUCCCCACAUGAGGAUCACCCAUGUGAUCAAGAAGGGAGACGCAAAG | 25.9 | 16.8 |  |  |  |
| CUCUUGCGGUUAGGAUAUUCCCUUGAAAACAAUGAAGAAGGAACCAGAUGAUCACAUGUCCUACAUGAGGAUCACCCAUGUUAA |  |  | 353 | 211 |  |
| UAUCACUGGCAGAAGGUUCUCGGAAGCGAUGGUACUCUAUACAUGAGGAUCACCCAUGUCUACGGAAAGGAUAUGCCAUUGCGA |  |  | 70 | 176 |  |
| UAACCACAUGAGGAUCACCCAUGUCCCACAUUCGCAGGAUAUGGGUCACUGAGGUCACUACCAGAAGGGCGGAUGC | 467 | 178 |  |  |  |
| AACAAACACAUGAGGAUCACCCAUGUCCUUGAUAUAAUUACUCAGGAUAUCAUGUCCUCUCACCGUGAGAAGGGAGUCAAAACC | 76.8 | 59.5 |  |  |  |
| UCAUCUGGGUCUUUGGUGCACAUGAGGAUCACCCAUGUAACUUAGGAUAUUAGUUAUGAUAUGAUUAAGAAGGAAGUCGCUAUU |  |  | 15.2 | 16.9 |  |
| CACGGAAAUCAGAAGGCGCCUACACACGCAUUGCGAGGAUAUGACCGGUCGGUCCACAUGAGGAUCACCCAUGUUAACUAACGC | 16.3 | 12.2 |  |  |  |
| GCUAGUUCACAGAAGGCGUCCGUGGGUGGCGCCUUACAUGAGGAUCACCCAUGUCAACCGUGCGACGAGGAUAUGUCAAUCGCA |  |  | 22.5 | 21.6 |  |
| AUCUAGUGCCUCAAGGAUAUGCACAGAGAGACAUGAGGAUCACCCAUGUAACAAGCAUGCUCAACGCAGAAGGUGACACUUAAGAU | 39.2 | 12.7 |  |  |  |
| ACUGACUUUACGGCCGCCACUCAUUGGCACGUGUCAUGUCAACAUGAGGAUCACCCAUGUAUGAUGAGGACCGGGUAAGGGCUGC |  |  |  |  | apparent Kd [5]: 10.9 nM; apparent Kd [6]: 12.7 nM |
| ACGCGCUGGGCGGCCGCCACUCACCUGCCGUGGACAUUUCGAGGUCACAUGAGGAUCACCCAUGUGAGGACCGGGCCCUGUAGGC |  |  |  |  | apparent Kd [5]: 13.2 nM; apparent Kd [6]: 21.2 nM |
| CAUCAAAAGCUAGGAUAUACCUAGAGUACCGGAACAUGAGGAUCACCCAUGUUAGAGUGAUGCUGGUAGAAGGAGCUGGUAAAG | 31.9 | 15.8 |  |  |  |
| AAUAGCUAAGGAUAUACGUACUCAGAGUGAUAAAUCAAAUAACAUGAGGAUCACCCAUGUAGAAGGAAGAAAUA |  |  | 30.9 | 26.1 |  |
| CGCUCGCGGCGGAAGGAUAUGUCUAUCCGGACAUGAGGAUCACCCAUGUAUGGGUACUUGCUGCAACAGAAGGUCCGUAUUAUAUG | 290 | 120 |  |  |  |
| UACAUGAACGUCAGGAUAUUGGUAUAUUACCUAGCCAAGAAGGGACAUGAGGAUCACCCAUGUAUUCGGUCCAA |  |  | 25.2 | 65.2 |  |
| GCUGUAGAAGGAUAUCACAGGAUGGACAUGAGGAUCACCCAUGUUCUUUACUCCGCACCUUGAGAAGGUCUAAGUC |  |  | 6.27 | 5.88 |  |
| GUCGAGAUUCAAGGAUAUCCGAUCUUACGCAUAGUAGAAUGACAUGAGGAUCACCCAUGUGUCCAGGAGAAGGUGAAUGGAUUU |  |  | 33.3 | 21.6 |  |
| CGCUGCCGAAGAGGAUAUCCCACGACCCAAACUGGAGAAGGCUUUAGGUUUUGCCGACAUGAGGAUCACCCAUGUGUCAGUGCA |  |  | 13.1 | 11.4 |  |
| AAACUAUGAGGAUAUACAUGAGGAUCACCCAUGUCGGUACUGGUAUGGCCCUGAUCCCGUAGAAGGCAUCGGUC |  |  | 369 | 436 |  |
| GGAUGUAGACAGGAUAUUGCCAUUCCAAUGCGCCAAGAAGGGUCUACAUGAGGAUCACCCAUGUAAAGAAUAGG |  |  | 207 | 106 |  |
| GGAUAAACUCAGAAGGAACGGCUCAAGUAAUAGUAAGGAUAUGACUGUAGGACUACAUGAGGAUCACCCAUGUUGAUGAAACAG | 8.03 | 7.91 |  |  |  |

| Sequence | apparent Kd [1] [nM] | apparent Kd [2] [nM] | apparent Kd [3] [nM] | apparent Kd [4] [nM] | further results |
| --- | --- | --- | --- | --- | --- |
| AAAGGAUUCAAGAAGGUACCCUAACAUGAGGAUCACCCAUGUCUCGGUGGCAUCAAGGUACCUGGUAAGGAUAUUGCAACCACU | 39.4 | 33.2 |  |  |  |
| GUCCUCGAAGGAUAUAUUGGAAAUUACAUGAGGAUCACCCAUGUCUCGUAGUAUAGCACGAUAGAAGGUCGGAAGA |  |  | 36.1 | 24.6 |  |
| GUCUCCUGAGAGAAGGCUCGCUCCGAGGAAUAGAGAGGAUAUCUACAUGAGGAUCACCCAUGUUGCCGAGGGAAAUGCACGGGU |  |  | 68.9 | 90.5 |  |
| GACAUGAGGAUCACCCAUGUGAAAUUCAUGGCGAUAACAUCUGAGGAUAUGUGCAGCCGAGGAAGACAGAAGGCAGAAACACAA |  |  | 117 | 119 |  |
| UUAUAAGAGAUAGGAUAUUCCGACAAAAUCGAUGAAGAAGGAUCACUCAAAACAUGAGGAUCACCCAUGUAUAUAACAAAUGUU | 57.5 | 25.4 |  |  |  |
| GCGAAGCAAGGAUAUGCCCGGCGAUACAUGAGGAUCACCCAUGUGAUGUAGUUAGUUGUAGCAGAAGGUGCGCGAU |  |  | 17.6 | 11.4 |  |
| AGAUCCUUGGUCAGGAUAUCCAAUAAAGCCGUUUGGGAGAAGGGACAUGAGGAUCACCCAUGUAAAUUGACCAC |  |  | 12.2 | 32.3 |  |
| CAUUCACUAACUCCACAUGAGGAUCACCCAUGUUGAGGUCCGAGAAGGUGCACUACGUGGGAGCGCAAGGAUAUCGCCUAGUAA | 9.84 | 7.64 |  |  |  |
| UAACCAAAUGGAUGACCACAUGAGGAUCACCCAUGUCGGCAACAGGAUAUUAUCAGAUGGGCUAAUAAGAAGGGUUACUCAGCC |  |  | 14.9 | 13.2 |  |
| CUUUUACAUGAGGAUCACCCAUGUUGUACAGGGUUAGGAUAUCUUAAUGUUAAGUUAAUGAGAGAAGGAACAGUCA | 149 | 94.8 |  |  |  |
| GCGUGGCACUGCAUACACACAUGAGGAUCACCCAUGUAUAGUAGAAGGUUCUUCAGCGGGAACAGAAAGGAUAUACUGAUAGAU | 7.74 | 7.42 |  |  |  |
| AUUACCCCAUGAGGAUAUCCAAUAAGGAGAGACAUGAGGAUCACCCAUGUCGACGGACGCAUACAGGAGAAGGCAUGGACUAGC | 13.6 | 7.54 |  |  |  |
| GUUAUCUCAUGUUCGACGGACAUGAGGAUCACCCAUGUACCUUAGGAUAUUGAUGAAAUAUGGCGCAAGAAGGAAGGUAACGCU |  |  | 6.47 | 7.52 |  |
| AAGUGCAGCCGAGGAUAUAUCCACACGCCAGUACCCUCUCACAUGAGGAUCACCCAUGUUACCGGAUAGAAGGCGGUUUAUUAU |  |  | 31.7 | 58.5 |  |
| GAAUGAAGCGAGAAGGGACCAAAUGGGCAGAAACUACAUGAGGAUCACCCAUGUAAAAUAGAUAGUCAGGAUAUCGGAAGAAAG |  |  | 36.4 | 31.8 |  |
| CCGCGUGCGGAAGGAUAUAUCCUAUGUUAGGAAAAUAACACAUGAGGAUCACCCAUGUCGAAGAGAUAGAAGGUCCGACAUACA | 29.5 | 14 |  |  |  |
| UACAUGAGGAUCACCCAUGUCUCUAGUCGUUUUUGUUAGAAUAGAAGGAGUCGCAUAAAGCAUAACUAGGAUAUAUUCUUGUUU | 16.3 | 11.6 |  |  |  |
| CCUUAUUCAUAGAAGGAGUUCAUCCUACGUGGACUAGGAUAUAUAUUCGACAUGAGGAUCACCCAUGUAUCUGAGAUCGUGGUA |  |  | 29.3 | 26.2 |  |
| UUCCCUGCUUAGGAUAUCUAGACAAGACGGUCAAGAGAAGGAAGUACAUGAGGAUCACCCAUGUUUAGCAUGAA |  |  | 10.5 | 14.2 |  |
| CCCAUACAUGAGGAUCACCCAUGUGUUGAUACCAGCAUAUGUAGAUGCCCUUGGCAGCAAGCUUGGGUCACUGGAAAACAUCUAA |  |  |  |  | apparent Kd (designed as: ON switch for theophylline, no ligand): 25.9 nM; apparent Kd (ligand present: theophylline, designed as: ON switch for theophylline): 56.5 nM |
